Like-named read-outs stand apart in the source and are kept apart here. Each block holds one molecule with its values, some of them ahead of it.
Columns and labels:
[1] = test system: Bifidobacterium adolescentis Ni3,29c; assay: Antimicrobial radial diffusion assay; type: cell-based; conditions: 1 μg peptide, 2 mM DTT, at least three experiments
Outline: (§1)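 Log-phase bacteria washed and diluted to OD600 0.1. Gel: 10 mM sodium phosphate (pH 7.4 or 5.7), 0.3 mg/ml TSB powder, 1% low-EEO agarose, 0–2 mM DTT. Peptide (1 μg/μl stock in 0.01% acetic acid) pipetted into punched wells; overlay gel poured after 3 h. Inhibition-zone diameter read after up to 48 h; 2.5 mm (well/vehicle) means no activity. ≥3 experiments, mean with s.e.m.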

[2] = test system: Lactobacillus acidophilus PZ 1138; assay: Antimicrobial radial diffusion assay; type: cell-based; conditions: 1 μg peptide, 2 mM DTT, at least three experiments
Outline: as §1

[3] = test system: Bifidobacterium breve PZ 1343; assay: Antimicrobial radial diffusion assay; type: cell-based; conditions: 1 μg peptide, 2 mM DTT, at least three experiments
Outline: as §1

[4] = test system: Bifidobacterium longum DSM 20219T; assay: Antimicrobial radial diffusion assay; type: cell-based; conditions: 1 μg peptide, 2 mM DTT, at least three experiments
Outline: as §1

[5] = test system: Streptococcus salivarius ssp thermophilus DSM20617; assay: Antimicrobial radial diffusion assay; type: cell-based; conditions: 1 μg peptide, 2 mM DTT, at least three experiments
Outline: as §1

[6] = test system: Bif. adolescentis Ni3,29c; assay: Turbidity broth assay; type: cell-based, Bifidobacterium adolescentis; conditions: higher peptide concentrations; causes apparent better growth in OD600
Outline: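 Overnight Bif. adolescentis Ni3,29c was washed twice in 10 mM sodium phosphate with 1% TSB. About 5×10^5 CFU/ml were exposed to peptide at 1.25–128 μg/ml, with 2 mM DTT where indicated, for 2 h at 37 °C in an anaerobic jar. 6% TSB was then added and A600 read at 24 and 48 h; change plotted against concentration. CFU counted in parallel on Columbia blood agar. Triplicate experiments, mean with s.e.m.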

[7] = Chemical reduction by DTT; type: physicochemical; conditions: incubation extended to 3 h or DTT increased to 10 mM; data not shown
[8] = test system: human TRX (with rat TRX reductase, NADPH); assay: In vitro reduction assay, thioredoxin system; type: biochemical; conditions: TRX increased to 6 μM or incubation prolonged to 60 min; data not shown
[9] = In vitro reduction assay, glutathione; type: physicochemical; conditions: 5 mM reduced glutathione, 100 mM sodium phosphate, 2 mM EDTA; RP-HPLC; Supplementary Figure 4
[10] = test system: glutaredoxin; assay: In vitro reduction assay, glutaredoxin; type: biochemical; conditions: 3 μM glutaredoxin with 5 mM reduced glutathione; RP-HPLC; Supplementary Figure 4
Outline: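 Glutathione-based system: 5 mM reduced glutathione in 100 mM sodium phosphate with 2 mM EDTA, plus 3 μM active glutaredoxin or buffer only, incubated with oxidized peptide. Mixtures acidified with trifluoroacetic acid and analysed by RP-HPLC: C18 column, 15–45% acetonitrile (TFA-containing solvents) over 30 min at 25 °C and 0.8 ml/min.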

[11] = test system: (anaerobic) commensal gut bacteria; assay: Antimicrobial radial diffusion assay, bacteria not given; type: cell-based; conditions: 1 μg peptide, 2 mM DTT
Outline: as §1

[12] = test system: human TRX (with rat TRX reductase, NADPH); conditions: cited from earlier work
[13] = test system: Bif. adolescentis Ni3,29c; assay: Transmission electron microscopy of bacteria; type: cell-based, Bifidobacterium adolescentis; conditions: TEM, 200 μg/ml peptide, 2 mM DTT, 2 h 37 °C, pH 7.4
[14] = Retention of reduced status in buffer with DTT; type: physicochemical; conditions: 2 mM DTT in sodium phosphate buffer

- reduction by the TRX system [8]: not sufficient to completely reduce
Molecule: Human α-defensin 6 [HD-6]
- antibiotic activity, especially under reducing conditions [1]: inhibitory activity
- antibiotic activity, especially under reducing conditions [2]: inhibitory activity
- antibiotic activity, especially under reducing conditions [3]: inhibitory activity
- antibiotic activity, especially under reducing conditions [4]: inhibitory activity
- antibiotic activity, especially under reducing conditions [5]: inhibitory activity
- aggregation in the turbidity assay [6]: light-scattering aggregations
- extent of reduction of disulfide bridges by DTT [7]: remarkably enhanced HD-6 reduction, but the oxidized form of the peptide could still be detected
- reduction by glutathione [9]: did not lead to any reduction
- reduction by glutaredoxin [10]: did not lead to any reduction

Molecule: human β-defensin 1 (DHYNCVSSGGQCLYSACPIFTKIQGTCYRGKAKCCK; Beta-defensin 1; UniProt P60022 33-68, looked up) [hBD-1, reference compound]
- activity under reducing conditions against several bacteria [11]: increased activity
- reduction by the TRX system [12]: can also reduce

Molecule: ΔredHD-6: synthetic reduced truncated HD-6 (TCHCRRSCYSTEYSYGTCTVMGINHRFCCL; Defensin-6 reduced; UniProt Q01524 71-100, looked up, fragment)
- ultrastructural alterations of the bacterium [13]: disintegration of stainable intracellular structures
- time for which the peptide retained its completely reduced status [14]: at least 2 h

B1: HD-5: synthetic oxidized human α-defensin 5 (peptide, UniProt Q01523 20-94, looked up)
Defensin alpha 5: ESLQERADEATTQKQSGEDNQDLAISFAGNGLSALRTSGSQARATCYCRTGRCATRESLSGVCEISGRLYRLCCR
modifications: Defensin-5
- reduction by the TRX system [12]: can also reduce

Reference: paper PMC4424388 (Mucosal Immunology, 2014)
